Series [1] is described as follows: Compound was tested in vitro for lumenal concentration in the rat jejunal sac to decrease by 50%. It is filed as ADME. In short, it runs like this: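 Peptides were incubated at 37 °C inside short closed segments of rat jejunum in oxygenated Ringer's buffer, pH 6.8. At set times, segments were removed from the bath and the lumenal contents were assayed for peptide by HPLC. T1/2 is the time, in min, for the lumenal concentration to fall by 50%.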

A short description of series [2]: Compound was tested in vivo for clearance after iv administration in the rat. The series is classed as ADME, organism-based. The method in brief: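 Rats received each compound as an iv bolus. Serum levels were measured by RIA using an antibody recognizing the C-terminal Leu-Arg-ProNHEt; one analogue was measured with an anti-[D-Lys6]LHRH antibody instead. Whole-body clearance was calculated as dose divided by the area under the concentration–time curve and expressed in mL/min per kg.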

Series [3] can be described thus: Compound was tested in vitro for chymotrypsin degradation. It is filed as ADME. In short, it runs like this:
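Each peptide was mixed with chymotrypsin in 30 mM sodium phosphate/100 mM NaCl, pH 6.9 (enzyme at 5 µg/mL in the buffer before mixing, prewarmed to 37 °C) and incubated at 37 °C. Aliquots were taken at set intervals from 0.083 min up to 60 min and quenched in 3:7 acetonitrile/water. Degradation was followed chromatographically, and the half-life is given in min.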

Molecules are shown by their SMILES. Square brackets hold non-standard residues; d marks the D form. Peptide text beside a SMILES is read from it. 1Nal = N[C@@H](Cc1cccc2ccccc12)C(=O)O; NMeF = CN[C@@H](Cc1ccccc1)C(=O)O; pGlu = O=C1CC[C@@H](C(=O)O)N1; NMeS = CN[C@@H](CO)C(=O)O

A word on the half-life: it is the time in which the quantity being followed falls by half. High values mean slow loss, low ones fast loss. For orientation: clearance means a measure of how efficiently the substance is removed, as volume per time. Low values mean inefficient removal, high ones efficient removal. Consider `CCNC(=O)[C@@H]1CCCN1C(=O)[C@H](CCCN=C(N)N)NC(=O)[C@H](CC(C)C)NC(=O)[C@@H](CC(C)C)NC(=O)[C@H](Cc1ccc(O)cc1)NC(=O)[C@H](CO)NC(=O)[C@H](Cc1c[nH]c2ccccc12)NC(=O)[C@H](Cc1c[nH]cn1)NC(=O)CN(C)C(C)=O`, for which the half-life in series [1] came to 60 min; in series [3], 1 min. This compound also showed a clearance in series [2] of 24 mL/min/kg. Compound `CCNC(=O)[C@@H]1CCCN1C(=O)[C@H](CCCNC(=N)N)NC(=O)[C@H](CC(C)C)NC(=O)[C@@H](CC(C)C)NC(=O)[C@H](Cc1ccc(O)cc1)NC(=O)[C@H](CO)NC(=O)[C@H](Cc1c[nH]c2ccccc12)NC(=O)[C@H](Cc1c[nH]cn1)NC(=O)[C@@H]1CCC(=O)N1` showed a half-life in series [1] of 4 min.

Compound `CCNC(=O)[C@@H]1CCCN1C(=O)[C@H](CCCN=C(N)N)NC(=O)[C@H](CC(C)C)NC(=O)[C@@H](Cc1c[nH]c2ccccc12)NC(=O)[C@H](Cc1ccc(O)cc1)NC(=O)[C@H](CO)N(C)C(=O)[C@H](Cc1c[nH]c2ccccc12)NC(=O)[C@H](Cc1cnc[nH]1)NC(=O)[C@@H]1CCC(=O)N1` showed a half-life in series [1] of 39.1 min. As for `CCNC(=O)[C@@H]1CCCN1C(=O)[C@H](CCCN=C(N)N)NC(=O)[C@H](CC(C)C)NC(=O)[C@@H](CC(C)C)NC(=O)[C@H](Cc1ccc(O)cc1)NC(=O)[C@H](CO)NC(=O)[C@H](Cc1ccc(Cl)cc1)NC(=O)[C@H](Cc1c[nH]cn1)NC(=O)[C@@H]1CCC(=O)N1`, the half-life in series [1] is 4.4 min. This compound gave a clearance in series [2] of 7.6 mL/min/kg. In the same order, the values of `CCNC(=O)[C@@H]1CCCN1C(=O)[C@H](CCCN=C(N)N)NC(=O)[C@H](CC(C)C)NC(=O)[C@@H](CC(C)C)NC(=O)[C@H](Cc1ccc(O)cc1)NC(=O)[C@H](CO)NC(=O)[C@H](Cc1ccc(OC)cc1)NC(=O)[C@H](Cc1c[nH]cn1)NC(=O)[C@@H]1CCC(=O)N1` are 14.9 min and 13.3 mL/min/kg. Take `CCNC(=O)[C@@H]1CCCN1C(=O)[C@H](CCCN=C(N)N)NC(=O)[C@H](CC(C)C)NC(=O)[C@@H](Cc1c[nH]c2ccccc12)NC(=O)[C@H](Cc1ccc(O)cc1)NC(=O)[C@H](CO)N(C)C(=O)[C@H](Cc1c[nH]c2ccccc12)NC(=O)[C@H](Cc1c[nH]cn1)NC(=O)CN(C)C(C)=O`: the half-life is 55 min in series [1] and greater than 60 min in series [3]. Further, the clearance in series [2] came to 28.3 mL/min/kg.

Regarding `CCNC(=O)[C@@H]1CCCN1C(=O)[C@H](CCCN=C(N)N)NC(=O)[C@H](CC(C)C)NC(=O)[C@@H](CC(C)C)NC(=O)[C@H](Cc1ccc(O)cc1)NC(=O)[C@H](CO)NC(=O)[C@H](Cc1c[nH]c2ccccc12)NC(=O)[C@H](Cc1ccccc1)NC(=O)[C@@H]1CCC(=O)N1` ([pGlu]FWSY[dL]LRP-NHEt), in series [1], the half-life amounted to 2.2 min. As for `CCNC(=O)[C@@H]1CCCN1C(=O)[C@H](CCCN=C(N)N)NC(=O)[C@H](CC(C)C)NC(=O)[C@@H](Cc1c[nH]c2ccccc12)NC(=O)[C@H](Cc1ccc(O)cc1)NC(=O)[C@H](CO)NC(=O)[C@H](Cc1c[nH]c2ccccc12)NC(=O)[C@H](Cc1ccccc1)NC(=O)[C@@H]1CCC(=O)N1` ([pGlu]FWSY[dW]LRP-NHEt), the half-life in series [1] amounted to 10.8 min. Against the preceding compound, the half-life is about 4.9-fold higher.

As for `CCNC(=O)[C@@H]1CCCN1C(=O)[C@H](CCCN=C(N)N)NC(=O)[C@H](CC(C)C)NC(=O)[C@@H](CC(C)C)NC(=O)[C@H](Cc1ccc(O)cc1)NC(=O)[C@H](CO)N(C)C(=O)[C@H](Cc1c[nH]c2ccccc12)NC(=O)[C@H](Cc1c[nH]cn1)NC(=O)[C@@H]1CCC(=O)N1` ([pGlu]HW[NMeS]Y[dL]LRP-NHEt), the half-life in series [1] is greater than 90 min. `CCNC(=O)[C@@H]1CCCN1C(=O)[C@H](CCCN=C(N)N)NC(=O)[C@H](CC(C)C)NC(=O)[C@@H](CC(C)C)NC(=O)[C@H](Cc1ccc(O)cc1)NC(=O)[C@H](CO)NC(=O)[C@H](Cc1cccc2ccccc12)NC(=O)[C@H](Cc1c[nH]cn1)NC(=O)[C@@H]1CCC(=O)N1` ([pGlu]H[1Nal]SY[dL]LRP-NHEt) showed a half-life in series [1] of 25 min. As to `CCNC(=O)[C@@H]1CCCN1C(=O)[C@H](CCCN=C(N)N)NC(=O)[C@H](CC(C)C)NC(=O)[C@@H](Cc1c[nH]c2ccccc12)NC(=O)[C@H](Cc1ccc(O)cc1)NC(=O)[C@H](CO)NC(=O)[C@H](Cc1c[nH]c2ccccc12)NC(=O)[C@H](Cc1ccccc1)N(C)C(=O)[C@@H]1CCC(=O)N1` ([pGlu][NMeF]WSY[dW]LRP-NHEt), in series [1], the half-life turned out to be 44.4 min. Besides, in series [2], the clearance stood at 44.4 mL/min/kg.
